# Laboratory results: article PMC5901721 (Cancer research, 2018)
# Assays:
# MRCKβ [1] = type: cell-based, human; conditions: MDA MB 231 cells, inducible kinase domains, 60 minutes
# Outline: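 MDA MB 231 cells with doxycycline-inducible MRCKβ, ROCK1 or ROCK2 kinase domains were plated at 1.1×10⁵/well. After 24 h, 1 µg/ml doxycycline was given for 18 h, then test compound for 60 min. Lysis was in 50 mM Tris-HCl pH 7.4, 0.5% SDS with phosphatase inhibitors. pMLC2 was measured by quantitative western blot; mean ± SEM of 3-4 independent replicates.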
# PKCγ = experiment: Kinase selectivity profiling, 115 kinase panel; type: biochemical; conditions: 1 µM compound; apparent Km for ATP
# DMPK [2] = target: T1, DMPK (Homo sapiens, UniProt Q09013); experiment: Kinase selectivity profiling, 115 kinase panel; type: binding; conditions: 1 µM compound
# T1 sequence (Q09013 1-629): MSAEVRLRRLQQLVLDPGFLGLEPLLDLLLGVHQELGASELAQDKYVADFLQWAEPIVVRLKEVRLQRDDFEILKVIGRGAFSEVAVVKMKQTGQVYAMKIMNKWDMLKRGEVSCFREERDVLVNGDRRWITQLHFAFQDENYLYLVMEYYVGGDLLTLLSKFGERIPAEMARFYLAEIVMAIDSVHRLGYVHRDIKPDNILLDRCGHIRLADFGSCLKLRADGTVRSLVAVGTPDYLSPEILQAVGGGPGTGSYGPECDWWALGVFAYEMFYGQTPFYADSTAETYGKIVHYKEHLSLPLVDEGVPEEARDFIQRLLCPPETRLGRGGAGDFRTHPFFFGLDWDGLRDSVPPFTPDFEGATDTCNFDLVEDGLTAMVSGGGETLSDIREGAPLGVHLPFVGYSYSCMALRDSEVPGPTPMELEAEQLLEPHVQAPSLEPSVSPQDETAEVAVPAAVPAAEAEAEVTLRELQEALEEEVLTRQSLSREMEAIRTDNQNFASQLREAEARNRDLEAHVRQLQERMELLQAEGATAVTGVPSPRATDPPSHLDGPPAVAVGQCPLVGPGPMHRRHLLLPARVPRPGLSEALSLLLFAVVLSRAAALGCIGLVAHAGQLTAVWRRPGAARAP
# MRCKβ [3] = experiment: Out-sourced dose-response kinase assays; type: biochemical; conditions: Cheng-Prusoff equation
# DMPK [4] = target: T1, DMPK; experiment: Competitive LanthaScreen Eu TR-FRET kinase binding assay; conditions: read-out: Kd DMPK; displacement of fluorescent tracer; Cheng-Prusoff equation
# MRCKβ [5] = experiment: In-house kinase assay Ki compared with out-sourced values; type: biochemical
# 757 cancer cell lines = experiment: Cancer cell line screen; type: cell-based, human; conditions: 72 hours, up to 10 µM, p<0.05
# Outline: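 757 human cancer cell lines spanning 45 cancer types were seeded in 1536-well plates and exposed to a 7-point, half-log dilution series of test compound with a top concentration of 10 μM.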
# ROCK1 = experiment: Kinase selectivity profiling, 115 kinase panel; type: biochemical; conditions: 1 µM compound; apparent Km for ATP
# ROCK2 = experiment: Kinase selectivity profiling, 115 kinase panel; type: biochemical; conditions: 1 µM compound; apparent Km for ATP
# CDK2/Cyclin A = experiment: Kinase selectivity profiling, 115 kinase panel; type: biochemical; conditions: 1 µM compound
# CDK9/Cyclin K = experiment: Kinase selectivity profiling, 115 kinase panel; type: biochemical; conditions: 1 µM compound
# CDK9/Cyclin T1 = experiment: Kinase selectivity profiling, 115 kinase panel; type: biochemical; conditions: 1 µM compound
# PKCα = experiment: Kinase selectivity profiling, 115 kinase panel; type: biochemical; conditions: 1 µM compound
# TSSK1 (STK22D) = experiment: Kinase selectivity profiling, 115 kinase panel; type: biochemical; conditions: 1 µM compound
# MRCKα [6] = experiment: MRCKα pS1003 western blot in HEK293 cells expressing FLAG-MRCKα; type: cell-based, human; conditions: 2 hours
# Outline: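 HEK293 cells were transfected with 10 μg pEF-FLAG-MRCKα using a lipid reagent. After 48 h, they were treated 2 h with DMSO, 3 μM or 1 μM test compound. Cells were washed in PBS and lysed in 1% SDS, 50 mM Tris-HCl pH 7.4. Lysates were shredded and analysed by SDS-PAGE and western blot for MRCKα pS1003.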
# MRCKα [7] = experiment: In vitro MRCKα autophosphorylation and MLC2 phosphorylation assay; type: biochemical; conditions: dephosphorylated immunoprecipitated FLAG-MRCKα
# Outline: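 FLAG-MRCKα (wild type, K106M or S1003A) was expressed in HEK293 for 2 days and immunoprecipitated on beads. They were incubated with lysate of IPTG-induced bacteria expressing MLC2, with western blot read-out.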
# [8] = tested on: MLC2 phosphorylation in SCC12 cells; experiment: MLC2 phosphorylation in SCC12 cells; type: cell-based, human
# Outline: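 SCC12 cells were plated at 5×10⁵ per well of a 6-well plate. After 24 h, they were treated 2 h with DMSO or a dose range of test compound. Cells were washed in PBS, lysed in 1% SDS, 50 mM Tris-HCl pH 7.4, shredded, and analysed by SDS-PAGE western blotting for MLC2 phosphorylation.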
# SCC12 cells [9] = experiment: SCC12 cell viability; type: cell-based, human; conditions: 24 hour treatment
# SCC12 cells [10] = experiment: Operetta high content morphology analysis; type: cell-based, human; conditions: 2 hours
# Outline: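 SCC12 cells were seeded at 1.5×10⁴ per 96-well and grown 24 h, then treated 2 h with DMSO or a dose range of test compound. Fixation was 4% PFA for 15 min, permeabilisation 0.5% Triton X-100 for 15 min, blocking 1% BSA for 30 min. Staining used phalloidin, DAPI and a whole-cell stain, followed by automated high-content imaging and morphology analysis.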
# SCC12 cells [11] = experiment: Phalloidin F-actin immunofluorescence; type: cell-based, human; conditions: SCC12, 1 µM
# Outline: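 SCC12 cells on glass coverslips were grown overnight, then given medium with 1 μM test compound or DMSO. Cells were fixed in 4% paraformaldehyde/PBS for 15 min and permeabilised with 0.5% Triton X-100 for 5 min. F-actin was stained with Alexa 488 phalloidin, mounted with DAPI and imaged by confocal microscopy.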
# SCC12 cells [12] = experiment: Random migration; type: cell-based, human; conditions: SCC12, 0.4 μM, 6 hours
# Outline: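 SCC12 cells were plated at 2×10⁴ per well of an image-lock 96-well plate. After 24 h, medium was changed to DMSO or 0.4 μM test compound. Individual cells were tracked over 6 h to give accumulated distance, Euclidean distance, velocity and directionality. Data are mean ± SEM of 120 cells; two-tailed unpaired t-tests.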
# SCC12 cells [13] = experiment: SCC12 organotypic invasion assay; type: cell-based, human; conditions: SCC12, 0.4 μM, relative to DMSO vehicle
# [14] = Skin and blood concentrations after topical application to FVB mice; type: in vivo; conditions: FVB mouse
# Outline: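 FVB mice received topical test compound in 80% (v/v) DMSO under several regimens: once at 10 μg or 25 μg; 4 × 25 μg over 2 days; or 8 × 25 μg (4 days on, 2 off, 4 on), with vehicle controls. Mice were culled 2, 4, 8 or 24 h after the final dose. Skin and blood concentrations were measured by a contract laboratory; mean ± SD from 3 mice per condition.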
# MRCKα pS1003 [15] = experiment: MRCKα pS1003 staining of mouse skin after topical treatment; type: in vivo; conditions: FVB mouse, topical 4 X 25 µg over 2 days
# Outline: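 FVB mice (5 per group) received topical 25 μg test compound in 50 μL 80% (v/v) DMSO, or 50 μL vehicle. Four applications were given over 2 days. Mice were culled 2 h after the final treatment, and skin was taken for MRCKα pS1003 staining.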
# skin papillomas = experiment: DMBA/TPA two-stage chemical carcinogenesis model of SCC; type: in vivo, mouse; conditions: topical 25 μg 5 times per week for 14 weeks
# Outline: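 40 FVB mice received topical DMBA 25 μg in acetone on day 1. From day 5 they received TPA 4.7 μg in acetone three times weekly. From day 5, groups of 20 also got test compound 25 μg in 50 μL 80% DMSO or vehicle, 5 times/week for 14 weeks. Tumour size and number were recorded weekly, blinded. Culling was at 12 mm papilloma diameter. Data are mean ± SD, 20 mice.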
# [16] = Skin and blood concentrations at DMBA/TPA experimental endpoint; type: in vivo, mouse; conditions: DMBA/TPA mice, topical 25 μg 5 times per week
# Outline: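 DMBA/TPA-initiated and promoted FVB mice were dosed topically with test compound 25 μg in 50 μL 80% (v/v) DMSO, 5 times per week. Skin and blood compound concentrations were measured by a contract laboratory at study end.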
# MRCKα pS1003 [17] = experiment: MRCKα pS1003 immunohistochemistry in DMBA/TPA treated skin and papillomas; type: in vivo, mouse; conditions: DMBA/TPA mice, topical 25 μg 5 times per week
# Outline: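 Skin sections from DMBA/TPA mice dosed topically with 25 μg test compound in 80% DMSO or vehicle were stained for MRCKα pS1003. Normal skin and papilloma areas were selected, cells auto-detected and cytoplasmic intensity measured. Histoscore = %low×100 + %medium×200 + %high×300. Data are mean ± SD from 19 mice per group; two-tailed unpaired t-tests.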
# [18] = tested on: MLC2 phosphorylation in SCC12 cells; conditions: cited from earlier work
# SCC12 cells [19] = conditions: cited from earlier work
# [20] = topical 25 µg twice per day for 2 days
structure (smiles),measurement,setting,value
c1csc(-c2c[nH]c3nccc(N4CCC[C@@]5(CCCCN5)C4)c23)n1 [BDP8900],selectivity of pMLC2 inhibition for MRCKβ relative to ROCK1 or ROCK2,MRCKβ [1],> 562 times
same,inhibition of PKCγ,PKCγ,> 75%
same,inhibition of DMPK,DMPK [2],> 75%
same,minimum fold-selectivity for MRCKβ against all kinases tested (calculated Ki),MRCKβ [3],43 times
same,Kd,DMPK [4],800 pM
same,affinity (MRCKβ Ki determined in-house) higher than the DMPK Kd,MRCKβ [5],33 fold
same,number of cancer types significantly resistant relative to all cancer cell lines,757 cancer cell lines,6
same,number of cancer types significantly sensitive relative to all cancer cell lines,757 cancer cell lines,10
c1cc(-c2c[nH]c3nccc(N4CCC[C@@]5(CCCCN5)C4)c23)ncn1 [BDP9066],selectivity of pMLC2 inhibition for MRCKβ relative to ROCK1 or ROCK2,MRCKβ [1],> 100 times
same,inhibition of DMPK,DMPK [2],> 75%
same,inhibition of ROCK1,ROCK1,> 75%
same,inhibition of ROCK2,ROCK2,> 75%
same,inhibition of CDK2/Cyclin A,CDK2/Cyclin A,> 75%
same,inhibition of CDK9/Cyclin K,CDK9/Cyclin K,> 75%
same,inhibition of CDK9/Cyclin T1,CDK9/Cyclin T1,> 75%
same,inhibition of PKCα,PKCα,> 75%
same,inhibition of TSSK1 (STK22D),TSSK1 (STK22D),> 75%
same,minimum fold-selectivity for MRCKβ against all kinases tested (calculated Ki),MRCKβ [3],27 times
same,Kd,DMPK [4],980 pM
same,affinity (MRCKβ Ki determined in-house) higher than the DMPK Kd,MRCKβ [5],42 fold
same,number of cancer types significantly resistant relative to all cancer cell lines,757 cancer cell lines,4
same,number of cancer types significantly sensitive relative to all cancer cell lines,757 cancer cell lines,8
same,pS1003 immunoreactivity,MRCKα [6]; 1 µM,blocked
same,MRCKα S1003 autophosphorylation in vitro,MRCKα [7],blocked
same,recombinant MLC2 phosphorylation by MRCKα in vitro,MRCKα [7],blocked
same,increase in cellular potency relative to BDP5290,[8]; SCC12 cells pMLC2,5 fold
same,EC50,"[8]; read-out: EC50 inhibition of MLC2 phosphorylation, SCC12 cells, 2 hours",64000 pM
same,SCC12 cell viability,SCC12 cells [9]; all concentrations up to 0.5 µM,unaffected
same,decrease in viability,"SCC12 cells [9]; SCC12 cells, 1 μM",25%
same,proportion of irregularly shaped cells,"SCC12 cells [10]; SCC12, 0.5 μM",increased
same,proportion of regularly shaped cells,"SCC12 cells [10]; SCC12, 0.5 μM",reduced proportions
same,2D cell area,"SCC12 cells [10]; SCC12, dose range",increased
same,cell roundness,"SCC12 cells [10]; SCC12, dose range",decreased
same,proportion of elongated cells,"SCC12 cells [10]; SCC12, varying concentrations",did not vary
same,bundling of filamentous actin at cortical and cytoplasmic regions,SCC12 cells [11],reduced
same,directionality of cell motility,SCC12 cells [12],No differences
same,reduction of accumulated distance travelled,SCC12 cells [12],21%
same,reduction of mean Euclidean distance travelled,SCC12 cells [12],18%
same,reduction of mean cell velocity,SCC12 cells [12],21%
same,decrease in the percentage of invading cells,SCC12 cells [13],50%
same,"higher concentration in skin, repeated 25 μg doses relative to single 10 μg dose",[14]; topical,2.8 fold
same,mean concentration in blood,[14]; [20],40 nM
same,mean concentration in skin,[14]; [20],26000 nM
same,level in blood after 24 hours,"[14]; topical, single 25 μg or 8 X 25 μg",undetectable
same,concentration in skin 24 hours after final dosing,"[14]; topical, single 25 μg or 8 X 25 μg (either regimen)",over 16 μM
same,epidermal MRCKα pS1003 positive staining,MRCKα pS1003 [15],significantly reduced
same,average papilloma volume per mouse vs DMSO,skin papillomas,significantly reduced
same,total papilloma numbers per mouse vs DMSO,skin papillomas,not different
same,total tumor volume per mouse vs DMSO,skin papillomas,significantly reduced
same,compound in blood at experimental endpoint,[16],undetectable
same,mean concentration in skin at experimental endpoint,[16],> 1000 nM
same,MRCKα pS1003 histoscores in papillomas,MRCKα pS1003 [17],reduced
same,MRCKα pS1003 histoscores in the treated skin area,MRCKα pS1003 [17],reduced
same,MRCKα pS1003 immunohistochemistry staining,MRCKα pS1003 [17],significant decreases
O=C(Nc1cn[nH]c1-c1ccccn1)c1nn(C2CCNCC2)cc1Cl [BDP5290],pS1003 immunoreactivity,MRCKα [6]; 3 µM,blocked
same,MLC phosphorylation,[18],reduced MLC phosphorylation
same,SCC12 organotypic invasion,SCC12 cells [19],inhibited SCC12 organotypic invasion
